Reference: ChEMBL document CHEMBL1130397, “Structure-activity relationships of (4-acylpyrrol-2-yl)alkanoic acids as inhibitors of the cytosolic phospholipase A2: variation of the substituents in positions 1, 3, and 5” (J Med Chem, 1997)
Active and inactive are the calls of the source. The rule behind the calls is not given here.

Assays:
[1] = target: T1, Cytosolic phospholipase A2 (Bos taurus, UniProt A4IFJ5); experiment: Inhibition of cPLA2 measuring Calcium ionophore A-23,187-induced arachidonic acid release from bovine platelets with HPLC/UV detection.; type: functional
T1 sequence (A4IFJ5 whole entry): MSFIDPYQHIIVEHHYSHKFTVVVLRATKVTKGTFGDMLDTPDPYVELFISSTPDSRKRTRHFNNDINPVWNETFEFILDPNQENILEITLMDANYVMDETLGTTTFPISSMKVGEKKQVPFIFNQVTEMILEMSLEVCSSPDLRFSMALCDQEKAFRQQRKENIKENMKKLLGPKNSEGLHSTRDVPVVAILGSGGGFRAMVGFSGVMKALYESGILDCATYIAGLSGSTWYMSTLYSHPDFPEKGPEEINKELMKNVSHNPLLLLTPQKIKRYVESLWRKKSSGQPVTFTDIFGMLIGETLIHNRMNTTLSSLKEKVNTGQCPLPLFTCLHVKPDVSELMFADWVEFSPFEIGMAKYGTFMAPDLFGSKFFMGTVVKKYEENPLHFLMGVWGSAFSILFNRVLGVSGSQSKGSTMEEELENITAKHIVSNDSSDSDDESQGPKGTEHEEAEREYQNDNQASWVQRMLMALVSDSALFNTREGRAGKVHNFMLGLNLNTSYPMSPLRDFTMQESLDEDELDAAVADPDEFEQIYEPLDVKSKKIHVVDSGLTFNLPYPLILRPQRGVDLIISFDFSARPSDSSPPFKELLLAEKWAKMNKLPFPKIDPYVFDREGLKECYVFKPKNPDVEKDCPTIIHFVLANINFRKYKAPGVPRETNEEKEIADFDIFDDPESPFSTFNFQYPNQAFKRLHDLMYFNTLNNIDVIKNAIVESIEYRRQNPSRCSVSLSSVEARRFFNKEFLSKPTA
Procedure, shortened: (§1)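 Bovine platelet suspension stimulated with calcium ionophore A23187; released arachidonic acid quantified by HPLC/UV. Test compounds in DMSO, or DMSO–0.05 M ethanolic NaOH, added after platelets in the latter case to protect ETYA. Assays run within 36 h of platelet isolation; platelets stored at 4 °C. Values averaged from at least two runs, error within ±20%.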

[2] = Percentage platelet cell lysis at 33 uM measured by turbidimetry.; type: functional, Bos taurus
Procedure, shortened: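 Turbidimetric lysis: ETYA solution, then test compound or solvent control, then bovine platelet suspension and calcium chloride at 37 °C. After dilution with phosphate-buffered saline, absorbance read at 800 nm; lysis lowers absorbance. Compounds dissolved in DMSO or DMSO–0.05 M ethanolic NaOH (1+1). Performed within 36 h of platelet isolation; platelets kept at 4 °C.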

[3] = test system: Cytosolic phospholipase A2 (Bos taurus); experiment: Inhibition of cPLA2 measuring Calcium ionophore A-23,187-induced arachidonic acid release from bovine platelets with HPLC/UV detection. at 3.3 uM concentration.
[4] = test system: Cytosolic phospholipase A2 (Bos taurus); experiment: Inhibition of cPLA2 measuring Calcium ionophore A-23,187-induced arachidonic acid release from bovine platelets with HPLC/UV detection; Not active at 20 uM
[5] = test system: Cytosolic phospholipase A2 (Bos taurus); experiment: Inhibition of cPLA2 measuring Calcium ionophore A-23,187-induced arachidonic acid release from bovine platelets with HPLC/UV detection; 0% inhibition at 3.3 uM concentration.
[6] = Ability of arachidonic acid release at 10 uM; type: functional; procedure, shortened: as §1
[7] = target: T1, Cytosolic phospholipase A2; experiment: Inhibition of cPLA2 measuring Calcium ionophore A-23,187-induced arachidonic acid release from bovine platelets with HPLC/UV detection; type: functional; procedure, shortened: as §1
[8] = test system: Cytosolic phospholipase A2 (Bos taurus); experiment: Inhibition of cPLA2 measuring Calcium ionophore A-23,187-induced arachidonic acid release from bovine platelets with HPLC/UV detection.; NA = 0% inhibition at 3.3 uM
[9] = 33 uM, in the assay text read “at 33 uM” for “at 10 uM”

IC50 ([1]; read-out: IC50) [µM] | Structure (SMILES) | Lysis [2] [%] | further results
12 | CCCCCCCCCCCCCCCCCC(=O)c1c(C)c(CC(=O)O)n(C)c1Cc1ccccc1 | 0 | 
14 | CCCCCCCCCCCCCCCCCC(=O)c1cc(CCC(=O)O)n(C)c1 | 0 | 
12 | CCCCCCCCCCCCCCCCCC(=O)c1c(C)c(CCC(=O)O)n(Cc2ccccc2)c1C | 19 | inhibition [3]: 20%
 | CCCCCCCCCCCCCCCCCC(=O)c1c(C)c(CCC(=O)O)n(CCCCCCO)c1C | 0 | inhibition [3]: 20%
8 | CCCCCCCCCCCCCCCCCC(=O)c1c(C)c(CC(=O)O)n(CCC)c1C | 34 | 
9 | CCCCCCCCCCCCCCCCCC(=O)c1c(C)c(CC(=O)O)n(CC)c1C | 10 | 
> 10 | CCCCCCCCCCCCCCCCCC(=O)c1c(C)c(CC(=O)O)n(CCCCCC)c1C | 37 | 
 | CCCCCCCCCCCCCCCCCC(=O)c1c(C)c(CCC(=O)O)n(Cc2ccc(C)cc2)c1C | 14 | IC50 [4]: Not Active; inhibition [5]: inactive
 | CCCCCCCCCCCCCCCCCC(=O)c1c(C)c(CC(=O)O)n(CCCCCCCCCCCC)c1C | 0 | Activity [6, 9]: 1.5 fold
 | CCCCCCCCCCCCCCCCCC(=O)c1c(C)c(CCC(=O)O)n(CCCCCC#N)c1C | 39 | inhibition [3]: 40%
 | CCCCCCCCCCCCCCCCCC(=O)c1c(C)c(CCC(=O)O)n(Cc2ccc(C(N)=O)cc2)c1C | 0 | inhibition [3]: 44%
 | CCCCCCCCCCCC(=O)c1c(C)c(CCC(=O)O)n(CCCCC(=O)O)c1C | 0 | IC50 [7]: 3.9 µM
 | CCCCCCCCCCCC(=O)c1c(C)c(CC(=O)O)n(CCCCCC(=O)O)c1C | 0 | IC50 [7]: 11 µM
 | CCCCCCCCCCCCCCCCCC(=O)c1c(C)c(CCC(=O)O)n(CCCCCC(=O)O)c1C | 54 | inhibition [3]: 52%
 | CCCCC/C=C\C/C=C\C/C=C\C/C=C\CCCC(=O)C(F)(F)F [ARACHIDONYL TRIFLUOROMETHYLKETONE] | 31 | 
 | CCCCCCCCCCCCCCCCCC(=O)c1c(C)c(CCC(=O)O)n(Cc2ccc(C#N)cc2)c1C | 26 | inhibition [3]: 15%
15 | CCCCCCCCCCCCCCCCCC(=O)c1cc(CC(=O)O)n(C)c1 | 0 | 
 | CCCCCCCCCCCC(=O)c1c(C)c(CC(=O)O)n(CCCCCCCCC(=O)O)c1C | 21 | IC50 [7]: 3.3 µM
 | CCCCCCCCCCCCCCCCCC(=O)c1c(C)c(CC(=O)O)n(CCCCCCC)c1C | 19 | IC50 [1]: Not Active
 | CCCCCCCCCCCCCCCCCC(=O)c1c(C)c(CCC(=O)O)n(Cc2ccc(OC)cc2)c1C | 12 | inhibition [3]: 31%
 | CCCCCCCCCCCC(=O)c1c(C)c(CC(=O)O)n(C)c1C | 0 | IC50 [7]: 11 µM
 | CCCCCCCCCCCCCCCCCC(=O)c1c(C)c(CCC(=O)O)n(Cc2ccc(C(=O)N(C)C)cc2)c1C | 42 | inhibition [3]: 34%
 | CCCCCCCCCCCCCCCCCC(=O)c1c(C)c(CC(=O)O)n(C)c1CCCCCCCCCCCC | 0 | Activity [6, 9]: 1.5 fold
 | CCCCCCCCCCCC(=O)c1c(C)c(CC(=O)O)n(CCCCCCC(=O)O)c1C | 0 | IC50 [7]: 5.6 µM

IC50 ([1]; read-out: IC50) [µM] | Structure (SMILES) | Lysis [2] [%] | further results
11 | CCCCCCCCCCCCCCCCCC(=O)c1c(C)c(CCC(=O)O)n(CC)c1C | 0 | 
 | CCCCCCCCCCCCCCCCCC(=O)c1c(C)c(CCC(=O)O)n(CCCCCC(=O)N(C)C)c1C | 67 | inhibition [3]: 38%
 | CCCCCCCCCCCCCCCCCC(=O)c1c(C)c(CCC(=O)O)n(CCCCCCN(C)C)c1C | 0 | inhibition [3]: 33%
 | CCCCCCCCCCCCCCCCCC(=O)c1c(C)c(CCC(=O)O)n(Cc2ccc(C(=O)O)cc2)c1C | 57 | inhibition [3]: 47%
11 | CCCCCCCCCCCCCCCCCC(=O)c1c(C)c(CCC(=O)O)n(CCC)c1C | 0 | 
 | CCCCCCCCCCCC(=O)c1c(C)c(CCC(=O)O)n(CCCCCC(=O)O)c1C | 0 | IC50 [7]: 3.4 µM
 | CCCCCCCCCCCC(=O)c1c(C)c(CC(=O)O)n(CCCCCCCC(=O)O)c1C | 0 | IC50 [7]: 3.7 µM
 | CCCCCCCCCCCCCCCCCC(=O)c1c(C)c(CCC(=O)O)n(Cc2ccc(Cl)cc2)c1C | 13 | inhibition [5]: inactive
 | CCCCCCCCCCCCCCCCCC(=O)c1c(CCCCCCCCCCCC)c(CC(=O)O)n(C)c1C | 0 | Activity [6, 9]: 1.5 fold
 | CCCCCCCCCCCCCCCCCC(=O)c1c(C)c(CCC(=O)O)n(Cc2ccc(C(F)(F)F)cc2)c1C | 13 | inhibition [5]: inactive
13 | CCCCCCCCCCCCCCCCCC(=O)c1c(C)c(CCC(=O)O)n(C)c1C | 0 | 
 | CCCCCCCCCCCC(=O)c1c(C)c(CCC(=O)O)n(C)c1C | 0 | IC50 [7]: 13 µM
 | CCCCCCCCCCCCCCCCCC(=O)c1c(C)c(CCC(=O)O)n(CCCCCC)c1C | 10 | IC50 [4]: Not Active; inhibition [8]: inactive
 | CCCCCCCCCCCCCCCCCC(=O)c1c(Cc2ccccc2)c(CC(=O)O)n(Cc2ccccc2)c1C | 24 | Activity ([6]; 10 uM): 1.3 fold
10 | CCCCCCCCCCCCCCCCCC(=O)c1c(C)c(CCC(=O)O)n(CCCCC)c1C | 13 | inhibition [3]: 23%
10 | CCCCCCCCCCCCCCCCCC(=O)c1c(C)c(CC(=O)O)n(C)c1C | 0 | 
 | CCCCCCCCCCCC(=O)c1c(C)c(CCC(=O)O)n(CCC(=O)O)c1C | 0 | IC50 [7]: 8 µM
 | CCCCCCCCCCCCCCCCCC(=O)c1c(C)c(CCC(=O)O)n(Cc2ccc(O)cc2)c1C | 0 | inhibition [3]: 30%
13 | CCCCCCCCCCCCCCCCNC(=O)[C@@H]1CCCN1 | 0 | 
10 | CCCCCCCCCCCCCCCCCC(=O)c1c(Cc2ccccc2)c(CC(=O)O)n(C)c1C | 22 | 
 | CCCCCCCCCCCC(=O)c1c(C)c(CCC(=O)O)n(CCCCCCCC(=O)O)c1C | 0 | IC50 [7]: 3.6 µM
9 | CCCCCCCCCCCCCCCCCC(=O)c1c(C)c(CC(=O)O)n(Cc2ccc(C)cc2)c1C | 29 | 
7 | CCCCCCCCCCCCCCCCCC(=O)c1c(C)c(CC(=O)O)n(Cc2ccccc2)c1C | 32 | 
 | CCCCCCCCCCCC(=O)c1c(C)c(CCC(=O)O)n(CCCCCCC(=O)O)c1C | 0 | IC50 [7]: 3.8 µM
